# The list is not random: actives were taken first. Their share in the collection is about 6.4%.
# MPTP block: permeability transition pore inhibition | AID 602449 | 1.4% of 360,000 active | inhibition, % at 10 µM | isolated mouse mitochondria, Ca2+ swelling absorbance, 30 min;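 active means inhibition of 50% or more, scaled per plate between neutral and stimulator controls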;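 further: 0% = DMSO wells given calcium and 100% = 1 mM EGTA wells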
# EBV gp42 inh: EBV gp42 inhibition; Fluorescence polarization binding assay, mP read-out; inhibition, % (tested at 21.74 µM); 0.42% of 220,000 active; in the data active means inhibition above about 50%
# Target sequence (Q1HVG2 whole entry, looked up): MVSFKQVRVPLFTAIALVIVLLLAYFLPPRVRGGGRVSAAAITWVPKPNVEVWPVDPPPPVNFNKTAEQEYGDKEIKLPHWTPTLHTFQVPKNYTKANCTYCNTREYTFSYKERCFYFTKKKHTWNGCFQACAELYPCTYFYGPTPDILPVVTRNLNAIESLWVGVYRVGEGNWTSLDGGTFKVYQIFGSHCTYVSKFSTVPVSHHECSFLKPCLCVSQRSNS
# TbMetRS inhib: Trypanosoma brucei MetRS inhibition. purified T. brucei MetRS, ATP depletion, Kinase-Glo luminescence. inhibition, % at 11.9 µM. 0.4% of 360,000 active;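 active means inhibition above a per-plate cutoff of the control wells' mean inhibition plus 3 SD, cut at about 5.5% in these data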;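 further: 0% = DMSO wells median and 100% = median of wells with control inhibitor compound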
#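 Measured by: Kinase-Glo luciferase luminescence reporting remaining unconsumed ATP. Material: purified T. brucei MetRS enzyme. Doses: 11.9 µM compound single dose, 0.9% DMSO. Medium: HEPES buffer containing pyrophosphatase, BSA, spermine, DTT. Times: 15 min preincubation, 2 h reaction, all 25 °C. Reagent: methionine, ATP and bulk E. coli tRNA.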
# CHOP inh: CHOP inhibition in unfolded protein response; 3.8% of 220,000 active; inhibition, % at 10 µM; AID 2732; CHO-K1 CHOP-promoter luciferase, tunicamycin-induced, 15-18 h;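 active means compounds that reduced the stress-induced luciferase reporter signal by more than about 70% of percent inhibition, limit read from the data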;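 further: 0% = tunicamycin plus vehicle and 100% = wells without tunicamycin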
# NR3A LBD binder: modulates the human NR3A ligand-binding domain; 2.5% of 340,000 active; Tm shift relative to glycine control, % at 25 µM; NR3A LBD differential scanning fluorimetry, Tm shift; 0% = protein alone, 100% = glycine-bound protein;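 active means melting temperature shift of at least 10% of the positive control shift, at one fixed dose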
# WT yeast gro inh: growth inhibition of WT yeast, mitochondrial fusion screen | mitochondrial fusion phenotypic screen, WT strain | inhibition, % at 10 µM | 2.1% of 190,000 active; in the data active means inhibition above about 58%; tested in S. cerevisiae
# Tb MetRS conf: confirmation of Trypanosoma brucei MetRS inhibitors; shares compounds with TbMetRS inhib; T. brucei MetRS enzyme, luminescence (ATP depletion); inhibition, % at 11.9 µM; 93% of 1,400 active; AID 624412; in the data active means inhibition above about 7%
# Jurkat cytotox: counter-screen for T. brucei MetRS inhibitors: Jurkat cell cytotoxicity. shares compounds with TbMetRS inhib. 12% of 1,400 active. Jurkat cells viability, ATP luminescence. inhibition, % at 8.3 µM. AID 624413; in the data active means inhibition above about 15%;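 further: 0% = vehicle and 100% = reference inhibitor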
# TbMetRS FP orth: orthogonal test for Trypanosoma brucei MetRS inhibitors; shares compounds with TbMetRS inhib; purified T. brucei MetRS, fluorescence polarization; inhibition, % at 11.9 µM; 44% of 1,400 active; AID 651607; in the data active means inhibition above about 17%;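 further: 0% = vehicle wells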
# * marks the source's active call; other numbers are inactive results; . = no result given.
SMILES,MPTP block,EBV gp42 inh,TbMetRS inhib,CHOP inh,NR3A LBD binder,WT yeast gro inh,Tb MetRS conf,Jurkat cytotox,TbMetRS FP orth
Cc1ccccc1NC(=O)N(CCc1nc2ccccc2[nH]1)Cc1ccccc1,0,-10,7.0*,11,-1,5,14*,14,4
O=C(Cn1c(NCCO)nc2ccccc21)c1ccc([N+](=O)[O-])cc1,0,.,20*,.,1,.,3,6,7
COc1ccc(CCC(=O)Nc2c(-c3ccc(N(C)C)cc3)[nH][nH]c2=O)cc1,1,.,14*,.,.,.,3,2,-1
O=C(NCc1nc2ccccc2[nH]1)C1=C[C@@H](C2CCCCC2)C[C@@H](OCc2ccc(CO)cc2)O1,28,-11,9.0*,25,0,-65,82*,1,54*
COc1ccc(OCc2cc(C(=O)NCc3nc(C)cs3)no2)c(Cl)c1,0,.,6.2*,.,-12,.,29*,1,21*
Cc1ccc2nc(CCc3nc4ccc(C)cc4[nH]3)[nH]c2c1,6,.,6.4*,.,-17,.,11*,3,5
O=C(NC1CCCCC1)N1CCCC(c2nc3ccccc3[nH]2)C1 (stereo not drawn),-1,26,9.2*,19,-2,-8,16*,-2,9
O=C(NCc1cc(Cl)cc(Cl)c1)c1csc([C@@H]2C[C@H](O)[C@@H](CO)O2)n1,-1,.,22*,.,.,.,60*,-2,35*
Cc1cc(C(=O)CSc2ncccn2)c(C)n1Cc1ccco1,2,-19,-1,-6,-1,5,.,.,.
Cc1cc(Cl)ccc1OCCCC(=O)NCCc1nnc2ccccn12,4,.,7.2*,.,-2,.,14*,-4,5
COc1ccc2c(c1)CCCC2=O,0,.,0,.,0,.,.,.,.
O=C(COC(=O)CCCOc1ccc(Cl)cc1Cl)NCc1ccccc1,2,2,40*,33,8,-3,57*,-5,43*
Clc1cccc(OCCN2CCCC2)c1,0,.,-2,.,1,.,.,.,.
CC(=O)NC(c1ccco1)c1cc(Cl)c2ccc(Cl)nc2c1O (stereo not drawn),-2,.,0,.,0,.,.,.,.
COc1cccc(C2CC(c3ccc(Cl)cc3Cl)Nc3nc(N)nn32)c1 (stereo not drawn),-2,-16,8.3*,21,-1,-13,13*,4,5
CCc1ccccc1NC(=O)NCc1cccnc1,-2,.,0,.,1,.,.,.,.
Cc1[nH]c2ccc(Cl)cc2c(=O)c1CN1CCCC1,0,-12,45*,0,-2,-9,48*,10,28*
CCN1CCCC1CNc1ncnc2c1[nH]c1ccc(Cl)cc12 (stereo not drawn),3,-14,38*,-4,-1,-5,59*,2,36*
O=C(NCc1nc2ccccc2[nH]1)C1=C[C@H](C2CCCCC2)C[C@H](OCCCCO)O1,-2,.,59*,.,2,.,75*,7,53*
Cc1ccc(Cc2c(-c3cccc(Cl)c3)nc3cc(C)c(Br)c(C)n23)cc1,2,.,1,.,.,.,.,.,.
COc1cc(-c2cc(C(=O)NN3CCN(C)CC3)c3ccccc3n2)cc(OC)c1OC,.,-49,.,-19,.,-5,.,.,.
CCOc1cc2c(cc1OCC)CN(C(=O)c1cccc(S(=O)(=O)N3CCCC3)c1)CC2,-2,.,0,.,0,.,.,.,.
CCN(CC(=O)NCc1ccc(Cl)cc1)C(=O)c1ccc2cc(OC)ccc2c1,5,.,0,.,-1,.,.,.,.
COc1cccc(C2C3=C(CC(C)(C)CC3=O)OC(N)=C2[N+](=O)[O-])c1 (stereo not drawn),-2,0,-1,-1,-1,1,.,.,.
CC(C)C1CC(=O)NC(SCC(=O)Nc2ccc(Br)cc2)=C1C#N (stereo not drawn),4,4,12*,11,-17,0,18*,9,7
SMILES,MPTP block,EBV gp42 inh,TbMetRS inhib,CHOP inh,NR3A LBD binder,WT yeast gro inh,Tb MetRS conf,Jurkat cytotox,TbMetRS FP orth
O=C(Nc1nccs1)NC1CCCCC1,2,11,0,31,2,2,.,.,.
Nc1c(C(=O)NCc2ccco2)c2nc3ccccc3nc2n1CCc1ccc(F)cc1,14,0,8.4*,59,5,-13,11*,14,10
O=C(NCCNS(=O)(=O)c1ccccc1)c1ccc([N+](=O)[O-])cc1,0,.,-1,.,-1,.,.,.,.
CCc1ccc(NC(=O)Cn2c(=O)oc3cc(S(=O)(=O)N4CCOCC4)ccc32)cc1,0,-21,15*,48,1,5,12*,1,5
O=C(NCc1ccco1)/C(=C/c1ccc(C(F)(F)F)cc1)c1nc2ccccc2[nH]1,0,-29,7.7*,89*,-3,-25,5,30*,-3
C[C@H](O)[C@@H]1C(=O)N2CCc3c([nH]c4ccccc34)[C@@H]2C[C@@H]1N(C)Cc1ccc2c(c1)OCO2,-1,.,89*,.,.,.,102*,0,83*
COc1cc(/C=N/Nc2nc3ccccc3[nH]2)cc(OC)c1O,0,-9,8.5*,3,-2,5,14*,30*,33*
CCn1c(O)c(N=NC(=O)c2cccnc2)c2cc(Br)ccc21,2,-6,0,12,-1,.,.,.,.
O=C(CN1CCN(S(=O)(=O)N2CCOCC2)CC1)Nc1ccc(Cl)c(Cl)c1,-1,.,12*,.,1,.,33*,-3,12
O=C(C/C=N\OCc1ccc([N+](=O)[O-])cc1)Nc1ccc(Cl)cc1,0,-10,74*,25,-17,7,101*,-3,80*
COc1cc(C)ccc1S(=O)(=O)NC(=O)C1(C)CCN1C(=O)Cc1ccccc1Cl (stereo not drawn),0,.,0,.,.,.,.,.,.
O=C(CCCCCNc1nc(=S)[nH]c2ccccc12)NCCc1c[nH]c2ccccc12,4,0,1,44,1,6,.,.,.
Nc1nc(N)c(-c2cccc(C(F)(F)F)c2)c(Cc2cccc(C(F)(F)F)c2)n1,3,.,16*,.,-22,.,60*,-6,34*
CC(NC(=O)c1ccc(C(C)(C)C)cc1)C(c1cccs1)N1CCOCC1 (stereo not drawn),0,.,0,.,-2,.,.,.,.
COc1ccc(O)c(CN2CCCC(N3CCc4ccccc4C3)C2)c1 (stereo not drawn),0,.,1,.,-1,.,.,.,.
O=C(NCc1ccccc1C(F)(F)F)C1CCC(=O)N(C2CC2)C1 (stereo not drawn),0,.,1,.,3,.,.,.,.

# Compound activity (PubChem BioAssay)
